Experiments:
Type in all cases: functional
K562 = experiment: Growth inhibition of human K562 cells at 1 nM after 96 hrs by MTT assay; set-up: scale not given: the % may be the effect or the level left
HCT-15 = experiment: Growth inhibition of human HCT15 cells at 1 nM after 96 hrs by MTT assay; set-up: scale not given: the % may be the effect or the level left
T47D = experiment: Growth inhibition of human T47D cells at 1 uM after 96 hrs by MTT assay; set-up: scale not given: the % may be the effect or the level left
NCI-H226 [1] = experiment: Growth inhibition of human NCI-H226 cells at 1 nM after 96 hrs by MTT assay; set-up: scale not given: the % may be the effect or the level left
NCI/ADR-RES [2] = experiment: Growth inhibition of human NCI/ADR-RES cells after 96 hrs by MTT assay
Summary of the method: (§1)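 Run in the NCI 60 human tumour cell line panel as a five-dose assay. GI50 and LC50 were reported for each cell line.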

NCI/ADR-RES [3] = experiment: Growth inhibition of human NCI/ADR-RES cells at 10 nM after 96 hrs by MTT assay; set-up: scale not given: the % may be the effect or the level left
ACHN = experiment: Growth inhibition of human ACHN cells at 10 nM after 96 hrs by MTT assay; set-up: scale not given: the % may be the effect or the level left
PC-3 = experiment: Growth inhibition of human PC3 cells at 10 uM after 96 hrs by MTT assay; set-up: scale not given: the % may be the effect or the level left
SNB-19 = experiment: Growth inhibition of human SNB19 cells at 10 uM after 96 hrs by MTT assay; set-up: scale not given: the % may be the effect or the level left
[4] = Growth inhibition of human Hs 578T cells at 1 uM after 96 hrs by MTT assay; set-up: scale not given: the % may be the effect or the level left
SR = experiment: Growth inhibition of human SR cells after 96 hrs by MTT assay
Summary of the method: (§2)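 Tested in the NCI 60-cell-line panel in five-dose format; GI50 and LC50 values reported for each cell line.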

[5] = Growth inhibition of human RPMI8266 cells at 1 uM after 96 hrs by MTT assay; set-up: scale not given: the % may be the effect or the level left
OVCAR-3 = experiment: Growth inhibition of human OVCAR-3 cells after 96 hrs by MTT assay; conditions: OVCAR-3, 96 h; summary of the method: as §2
M14 = experiment: Growth inhibition of human M14 cells after 96 hrs by MTT assay; conditions: M14, 96 h; summary of the method: as §1
NCI-H226 [6] = experiment: Growth inhibition of human NCI-H226 cells at 10 nM after 96 hrs by MTT assay; set-up: scale not given: the % may be the effect or the level left
SF-295 = experiment: Growth inhibition of human SF295 cells at 10 uM after 96 hrs by MTT assay; set-up: scale not given: the % may be the effect or the level left
MDA-MB-468 = experiment: Growth inhibition of human MDA-MB-468 cells at 1 uM after 96 hrs by MTT assay; set-up: scale not given: the % may be the effect or the level left
[7] = Growth inhibition of human Hs 578T cells after 96 hrs by MTT assay; summary of the method: as §1
SK-MEL-2 = experiment: Growth inhibition of human SK-MEL-2 cells at 10 nM after 96 hrs by MTT assay; set-up: scale not given: the % may be the effect or the level left
NCI-H522 = experiment: Growth inhibition of human NCI-H522 cells at 1 uM after 96 hrs by MTT assay; set-up: scale not given: the % may be the effect or the level left
LOX IMVI = experiment: Growth inhibition of human LOXIMVI cells at 100 nM after 96 hrs by MTT assay; set-up: scale not given: the % may be the effect or the level left
CAKI-1 = experiment: Growth inhibition of human Caki1 cells after 96 hrs by MTT assay; conditions: CAKI-1, 96 h
UACC-257 = experiment: Growth inhibition of human UACC257 cells at 100 nM after 96 hrs by MTT assay; set-up: scale not given: the % may be the effect or the level left
MOLT-4 = experiment: Growth inhibition of human MOLT4 cells after 96 hrs by MTT assay; conditions: MOLT-4, 96 h; summary of the method: as §1
[8] = read-out: LC50 (the source's name)
[9] = read-out: Log10GI50 (converted)
[10] = read-out: Log10LC50 (converted)

Structure (SMILES): C=C(C)[C@H]1CC=C(C)C2=CO[C@@H](c3ccccc3F)[C@@H]21
- Activity (K562): 101%
- Activity (HCT-15): 94%
- Activity (T47D): 2%
- Activity (NCI-H226 [1]): 96%
- GI50 (NCI/ADR-RES [2]; read-out: GI50): 3.67 µM
- CC50 (NCI/ADR-RES [2]; [8]): 56.1 µM
- GI50 (NCI/ADR-RES [2]; [9]): 3.63 µM
- CC50 (NCI/ADR-RES [2]; [10]): 56.2 µM
- TGI (NCI/ADR-RES [2]; read-out: Log10TGI (converted)): 17.8 µM
- TGI (NCI/ADR-RES [2]; read-out: TGI): 17.9 µM
- Activity (NCI/ADR-RES [3]): 97%
- Activity (ACHN): 96%
- Activity (PC-3): 22.47%
- Activity (SNB-19): 82.9%
- Activity [4]: 28%
- GI50 (SR; read-out: GI50): 0.798 µM
- CC50 (SR; [8]): 23.9 µM
- GI50 (SR; [9]): 0.794 µM
- CC50 (SR; [10]): 24 µM
- TGI (SR; read-out: Log10TGI (converted)): 3.72 µM
- TGI (SR; read-out: TGI): 3.67 µM
- Activity [5]: -52%
- GI50 (OVCAR-3; read-out: GI50): 3.24 µM
- CC50 (OVCAR-3; [8]): 36.5 µM
- GI50 (OVCAR-3; [9]): 3.24 µM
- CC50 (OVCAR-3; [10]): 36.3 µM
- TGI (OVCAR-3; read-out: Log10TGI (converted)): 12.9 µM
- TGI (OVCAR-3; read-out: TGI): 12.8 µM
- GI50 (M14; read-out: GI50): 6.51 µM
- CC50 (M14; [8]): 45.6 µM
- GI50 (M14; [9]): 6.46 µM
- CC50 (M14; [10]): 45.7 µM
- TGI (M14; read-out: Log10TGI (converted)): 20 µM
- TGI (M14; read-out: TGI): 20.2 µM
- Activity (NCI-H226 [6]): 89%
- Activity (SF-295): 85.19%
- Activity (MDA-MB-468): 11%
- GI50 ([7]; read-out: GI50): 2.72 µM
- CC50 [7, 8]: > 100 µM
- GI50 [7, 9]: 2.69 µM
- CC50 [7, 10]: > 100 µM
- TGI ([7]; read-out: Log10TGI (converted)): 24.5 µM
- TGI ([7]; read-out: TGI): 24.8 µM
- Activity (SK-MEL-2): 82%
- Activity (NCI-H522): 29%
- Activity (LOX IMVI): 79%
- GI50 (CAKI-1; read-out: GI50): 5.5 µM
- CC50 (CAKI-1; [8]): > 100 µM
- GI50 (CAKI-1; [9]): 5.5 µM
- CC50 (CAKI-1; [10]): > 100 µM
- TGI (CAKI-1; read-out: Log10TGI (converted)): 39.8 µM
- TGI (CAKI-1; read-out: TGI): 39.8 µM
- Activity (UACC-257): 81%
- GI50 (MOLT-4; read-out: GI50): 2.12 µM
- CC50 (MOLT-4; [8]): 56.2 µM
- GI50 (MOLT-4; [9]): 2.14 µM
- CC50 (MOLT-4; [10]): 56.2 µM
- TGI (MOLT-4; read-out: Log10TGI (converted)): 7.08 µM
- TGI (MOLT-4; read-out: TGI): 7.03 µM

Reference: ChEMBL document CHEMBL1153726, “Synthesis and anticancer activity of sclerophytin-inspired hydroisobenzofurans” (Bioorg Med Chem Lett, 2009)
